Source: ChEMBL document CHEMBL1687776, “Origin and molecular evolution of the determinant of methicillin resistance in staphylococci” (2010)
Values after ≈ are worked out from the molar mass of the structure shown.

Test system: Staphylococcus vitulinus
Assay: Antibacterial activity against mecA-negative Staphylococcus vitulinus SVMN03 by agar dilution method
Assay type: functional
Conditions: Mammaliicoccus vitulinus
How it was run: (§1)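 MIC by agar dilution on Mueller-Hinton agar following CLSI guidelines. Resistance was assigned using CLSI breakpoints. Agents tested were oxacillin, ampicillin, ceftizoxime, ceftriaxone and cefoxitin. Strains were from animal or food sources and identified by hsp60 and/or sodA sequencing. mecA absence was assessed by PCR with degenerate primers for mecA and its homologues.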

Row | Structure (SMILES) | MIC [µg/mL]
1 | CO/N=C(\C(=O)N[C@@H]1C(=O)N2C(C(=O)O)=CCS[C@H]12)c1csc(N)n1 [CEFTIZOXIME] | 0.25 (≈ 0.652 µM)

Test system: Staphylococcus vitulinus
Assay: Antibacterial activity against methicillin-resistant mecA-positive Staphylococcus vitulinus SVMP04 by agar dilution method
Assay type: functional
Conditions: Mammaliicoccus vitulinus
How it was run: (§2)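 MIC by agar dilution on Mueller-Hinton agar per CLSI guidance; resistance judged against CLSI breakpoints. Strains were animal or food isolates (type strains for S. sciuri subspecies), typed by hsp60 and/or sodA sequencing; mecA homologue carriage checked by PCR with degenerate primers. Agents tested: oxacillin, ampicillin, ceftizoxime, ceftriaxone, cefoxitin.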

Row | Structure (SMILES) | MIC [µg/mL]
2 | CO/N=C(\C(=O)N[C@@H]1C(=O)N2C(C(=O)O)=CCS[C@H]12)c1csc(N)n1 [CEFTIZOXIME] | 0.5 (≈ 1.3 µM)

Test system: Staphylococcus vitulinus
Assay: Antibacterial activity against mecA-negative Staphylococcus vitulinus SVMN01 (ATCC 51145T) by agar dilution method
Assay type: functional
Conditions: Mammaliicoccus vitulinus
How it was run: as §1

Row | Structure (SMILES) | MIC [µg/mL]
3 | CO/N=C(\C(=O)N[C@@H]1C(=O)N2C(C(=O)O)=CCS[C@H]12)c1csc(N)n1 [CEFTIZOXIME] | 4 (≈ 10.4 µM)

Test system: Mammaliicoccus lentus
Assay: Antibacterial activity against mecA-negative Staphylococcus lentus ATCC 29070T by agar dilution method
Assay type: functional
Conditions: not given
How it was run: as §1

Row | Structure (SMILES) | MIC [µg/mL]
4 | CO/N=C(\C(=O)N[C@@H]1C(=O)N2C(C(=O)O)=CCS[C@H]12)c1csc(N)n1 [CEFTIZOXIME] | 1 (≈ 2.61 µM)

Test system: Staphylococcus vitulinus
Assay: Antibacterial activity against mecA-negative Staphylococcus vitulinus SVMN10 by agar dilution method
Assay type: functional
Conditions: Mammaliicoccus vitulinus
How it was run: as §1

Row | Structure (SMILES) | MIC [µg/mL]
5 | CO/N=C(\C(=O)N[C@@H]1C(=O)N2C(C(=O)O)=CCS[C@H]12)c1csc(N)n1 [CEFTIZOXIME] | 0.25 (≈ 0.652 µM)

Test system: Staphylococcus fleurettii
Assay: Antibacterial activity against methicillin-resistant mecA-positive Staphylococcus fleurettii SFMP03 by agar dilution method
Assay type: functional
Conditions: Mammaliicoccus fleurettii
How it was run: as §2

Row | Structure (SMILES) | MIC [µg/mL]
6 | CO/N=C(\C(=O)N[C@@H]1C(=O)N2C(C(=O)O)=CCS[C@H]12)c1csc(N)n1 [CEFTIZOXIME] | 128 (≈ 334 µM)

Test system: Staphylococcus fleurettii
Assay: Antibacterial activity against mecA-negative Staphylococcus fleurettii SFMN02 by agar dilution method
Assay type: functional
Conditions: Mammaliicoccus fleurettii
How it was run: as §1

Row | Structure (SMILES) | MIC [µg/mL]
7 | CO/N=C(\C(=O)N[C@@H]1C(=O)N2C(C(=O)O)=CCS[C@H]12)c1csc(N)n1 [CEFTIZOXIME] | 2 (≈ 5.22 µM)

Test system: Staphylococcus vitulinus
Assay: Antibacterial activity against methicillin-resistant mecA-positive Staphylococcus vitulinus SVMP05 by agar dilution method
Assay type: functional
Conditions: Mammaliicoccus vitulinus
How it was run: as §2

Row | Structure (SMILES) | MIC [µg/mL]
8 | CO/N=C(\C(=O)N[C@@H]1C(=O)N2C(C(=O)O)=CCS[C@H]12)c1csc(N)n1 [CEFTIZOXIME] | 1 (≈ 2.61 µM)

Test system: Staphylococcus vitulinus
Assay: Antibacterial activity against mecA-negative Staphylococcus vitulinus SVMN02 by agar dilution method
Assay type: functional
Conditions: Mammaliicoccus vitulinus
How it was run: as §2

Row | Structure (SMILES) | MIC [µg/mL]
9 | CO/N=C(\C(=O)N[C@@H]1C(=O)N2C(C(=O)O)=CCS[C@H]12)c1csc(N)n1 [CEFTIZOXIME] | 1 (≈ 2.61 µM)

Test system: Staphylococcus vitulinus
Assay: Antibacterial activity against mecA-negative Staphylococcus vitulinus SVMN13 by agar dilution method
Assay type: functional
Conditions: Mammaliicoccus vitulinus
How it was run: as §1

Row | Structure (SMILES) | MIC [µg/mL]
10 | CO/N=C(\C(=O)N[C@@H]1C(=O)N2C(C(=O)O)=CCS[C@H]12)c1csc(N)n1 [CEFTIZOXIME] | 0.25 (≈ 0.652 µM)

Test system: Staphylococcus vitulinus
Assay: Antibacterial activity against methicillin-resistant mecA-positive Staphylococcus vitulinus SVMP03 by agar dilution method
Assay type: functional
Conditions: Mammaliicoccus vitulinus
How it was run: as §2

Row | Structure (SMILES) | MIC [µg/mL]
11 | CO/N=C(\C(=O)N[C@@H]1C(=O)N2C(C(=O)O)=CCS[C@H]12)c1csc(N)n1 [CEFTIZOXIME] | 0.5 (≈ 1.3 µM)

Test system: Staphylococcus vitulinus
Assay: Antibacterial activity against mecA-negative Staphylococcus vitulinus SVMN07 by agar dilution method
Assay type: functional
Conditions: Mammaliicoccus vitulinus
How it was run: as §2

Row | Structure (SMILES) | MIC [µg/mL]
12 | CO/N=C(\C(=O)N[C@@H]1C(=O)N2C(C(=O)O)=CCS[C@H]12)c1csc(N)n1 [CEFTIZOXIME] | 0.5 (≈ 1.3 µM)

Test system: Staphylococcus vitulinus
Assay: Antibacterial activity against mecA-negative Staphylococcus vitulinus SVMN05 by agar dilution method
Assay type: functional
Conditions: Mammaliicoccus vitulinus
How it was run: as §2

Row | Structure (SMILES) | MIC [µg/mL]
13 | CO/N=C(\C(=O)N[C@@H]1C(=O)N2C(C(=O)O)=CCS[C@H]12)c1csc(N)n1 [CEFTIZOXIME] | 0.5 (≈ 1.3 µM)

Test system: Staphylococcus vitulinus
Assay: Antibacterial activity against mecA-negative Staphylococcus vitulinus SVMN14 by agar dilution method
Assay type: functional
Conditions: Mammaliicoccus vitulinus
How it was run: as §2

Row | Structure (SMILES) | MIC [µg/mL]
14 | CO/N=C(\C(=O)N[C@@H]1C(=O)N2C(C(=O)O)=CCS[C@H]12)c1csc(N)n1 [CEFTIZOXIME] | 0.5 (≈ 1.3 µM)

Test system: Staphylococcus fleurettii
Assay: Antibacterial activity against methicillin-resistant mecA-positive Staphylococcus fleurettii SFMP04 by agar dilution method
Assay type: functional
Conditions: Mammaliicoccus fleurettii
How it was run: as §2

Row | Structure (SMILES) | MIC [µg/mL]
15 | CO/N=C(\C(=O)N[C@@H]1C(=O)N2C(C(=O)O)=CCS[C@H]12)c1csc(N)n1 [CEFTIZOXIME] | 64 (≈ 167 µM)

Test system: Staphylococcus vitulinus
Assay: Antibacterial activity against methicillin-resistant mecA-positive Staphylococcus vitulinus SVMP01 by agar dilution method
Assay type: functional
Conditions: Mammaliicoccus vitulinus
How it was run: as §2

Row | Structure (SMILES) | MIC [µg/mL]
16 | CO/N=C(\C(=O)N[C@@H]1C(=O)N2C(C(=O)O)=CCS[C@H]12)c1csc(N)n1 [CEFTIZOXIME] | 0.5 (≈ 1.3 µM)

Test system: not listed separately
Assay: Antibacterial activity against mecA-positive Staphylococcus sciuri subsp. carnaticus ATCC 700058T by agar dilution method
Conditions: Mammaliicoccus sciuri

Row | Structure (SMILES) | MIC [µg/mL]
17 | CO/N=C(\C(=O)N[C@@H]1C(=O)N2C(C(=O)O)=CCS[C@H]12)c1csc(N)n1 [CEFTIZOXIME] | 2 (≈ 5.22 µM)
